Screens from PubChem BioAssay.
Only some compounds are listed: those with a hit (about 6.4% of all), similar ones and a draw of the others.
Lung fibro prol: blocks proliferation of human lung fibroblasts; LL 47 human lung fibroblast viability, ATP luminescence; stronger effect = lower value; viability, % at 10 µM; actives 1.1% (n = 85,000);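 active = viability at or below 50% in the single dose screen; inactive = viability above 50%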;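 note: compound exposure lasted 72 h before the ATP readout; 100% = median luminescence of untreated cell-only wells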
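Times – overnight cell rest, 72 h compound treatment at 37 °C · Test system – human lung fibroblast line LL 47, low passage · Amount – 1,150 cells in each well · Controls – cell-only wells, no compound · Doses – 0.1% DMSO in all compound wells · Measured by – CellTiter-Glo luminescence · Buffer or medium – IMEM plus 15% FBS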
Ecoli WT expand: growth inhibitors of E. coli BW25113 wild type; OD600 absorbance; growth inhibition, % at 100 µM; actives 0.15% (n = 98,000); AID 710;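 active = growth inhibition above about 50% at one test dose, limit read from the data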;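 note: growth measured after 20 h incubation at 37 °C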
H69AR inhibit: blocks growth of human H69AR lung tumor cells; H69AR lung tumor viability, ATP luminescence, 72 h; stronger effect = lower value; viability, % at 10 µM; actives 6% (n = 85,000); AID 598;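 active = viability at or below 40%; inactive = viability above 40%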;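 note: multidrug resistant small cell line overexpressing MRP-1 efflux transporter; 100% = mean luminescence of untreated control wells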
Jurkat viability: reduces viability or proliferation of Jurkat cells. AID 463. Jurkat E6.1 viability, ATP luminescence, 48 h. actives 1.2% (n = 56,000). inhibition, % at 4 µM;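 active = inhibition above the mean inhibition of all tested compounds plus 3 SD, cut at about 28% in these data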
tolC growth inh: E. coli tolC mutant growth inhibition | E. coli BW25113 tolC mutant growth, OD615 | growth inhibition, % at 10 µM (by protocol) | actives 2.2% (n = 65,000) | AID 573;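 active = growth inhibition at or above a cutoff equal to the mean over every tested compound plus 3 SD, cut at about 60% in these data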;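 note: growth measured after 20 h incubation at 37 °C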
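Test system: E. coli BW25113 ΔtolC::kan bacteria; incubation: 37 °C, 20 h exposure; medium: LB broth supplemented with 50 µg/mL kanamycin; read-out basis: percent growth inhibition; signal: A615 absorbance measurement; compound: 10 µM final, single dose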
HUVEC prolif 384: inhibitors of human endothelial cell proliferation; HUVEC proliferation, CellTiter-Glo luminescence, 72 h; stronger effect = lower value; viability, % at 10 µM (by protocol); actives 1.1% (n = 86,000); AID 648;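 active = viability at or below 30%; inactive = viability above 30%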;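 note: 100% = median luminescence of DMSO-only cell control wells on each plate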
An asterisk follows results filed as active; · = not tested or not shown.

SMILES | Lung fibro prol | Ecoli WT expand | H69AR inhibit | Jurkat viability | tolC growth inh | HUVEC prolif 384
CCOc1cc(N2CCOCC2)c(OCC)cc1NC(=O)CCS(=O)(=O)c1ccc(Cl)cc1 | 93.9 | -5.0 | 77.2 | -3.7 | -5.9 | 97.7
CC(=O)N1CCN(c2ccccc2NC(=O)COc2cc(C)ccc2C(C)C)CC1 | 92.6 | -21.0 | 35.1* | 1.1 | 31.4 | 71.9
N#C/C(=C\c1ccc(-c2cccc(Cl)c2)o1)C(=O)Nc1cccc2cccnc12 | 96.5 | -2.0 | 14.6* | · | · | 80.1
c1ccc(Nc2ncnc3sc4c(c23)CCC4)cc1 | · | -9.0 | · | · | · | ·
CC(=O)C1=C(C)NC(SCC(=O)c2ccccc2)=C(C#N)C1c1ccco1 (centres undefined) | · | -12.0 | 62.9 | 1.2 | 25.5 | 72.2
Cc1ccc(NC(=O)c2c(O)c3ccccc3n(C)c2=O)nc1 | 30.6* | -7.0 | 13.2* | · | 16.8 | 126.3
COC(=O)c1ccccc1NC(=O)n1cc(C)cn1 | 107.7 | -13.0 | 89.7 | -3.6 | -13.3 | 90.4
Cc1ccc(OCC(=O)NCc2ccccn2)cc1 | 94.6 | -1.0 | 94.5 | -5.8 | -4.1 | 85.9
Cc1ccc(C(C)C)c(OCC(=O)Nc2ccccc2N2CCN(C)CC2)c1 | 93.5 | 11.0 | 34.6* | -8.0 | 10.1 | 76.1
COc1cc(C2=NOC(C(=O)N3CCOCC3)C2)cc(OC)c1OC (centres undefined) | 106.4 | 2.0 | 87.3 | 1.7 | -15.9 | 97.1
COc1cc2c(cc1NC(=O)C1CCCO1)oc1ccccc12 (centres undefined) | 82.7 | -6.0 | 35.0* | -4.1 | 33.5 | 70.7
COC(=O)c1oc2ccc(Br)cc2c1NC(=O)c1ccccc1 | 81.4 | -4.0 | 29.7* | 1.2 | · | 85.3
O=C(Nc1cccc(-c2nnc(-c3ccccc3)o2)c1)C1CCCCC1 | 96.4 | · | 19.0* | -2.4 | 2.6 | 68.2
Cn1c(-c2c(N)n(CCc3ccccc3)c3nc4ccccc4nc23)nc2ccccc21 | 87.1 | -21.0 | 36.4* | · | · | 72.2
COc1ccc(-c2coc3c(CN4CCCCC4)c(O)c(CN4CCCCC4)c(O)c3c2=O)cc1 | 85.4 | -3.0 | 7.2* | 3.4 | 14.5 | 84.9
CCCNc1nc2c(c(=O)n(C)c(=O)n2C)n1Cc1cccc(C)c1 | 88.1 | -8.0 | 85.2 | 59.1* | 1.3 | 99.3
COc1ccc(NC(=O)c2cc3n(n2)C(C(F)(F)F)CC(c2ccco2)N3)cc1 (centres undefined) | 100.6 | -3.0 | 77.2 | -5.4 | 3.9 | 103.0
Cc1ccc2cc(S(=O)(=O)NCCC(=O)O)ccc2c1 | 103.1 | -21.0 | 113.2 | · | · | 105.2
C=CCNc1nc(N)c(C(=O)c2ccc3c(c2)OCO3)s1 | 94.8 | 14.0 | 28.6* | -4.5 | 20.1 | 101.6
CCCSc1nc(N2CCOCC2)c2c(c1C#N)CCCC2 | 88.7 | -7.0 | 87.0 | · | 40.8 | 104.1
O=C(C1CCN(Cc2cc(Cl)ccc2O)CC1)N1CCN(Cc2ccccc2)CC1 | 98.7 | 4.0 | 73.1 | 5.9 | 94.8* | 85.9
Oc1c(C=Nc2cccc3cccnc23)sc2ccccc12 | 42.2* | -2.0 | 17.1* | · | · | 4.2*
Cc1nn(-c2ccccc2)c2[nH]c(=O)c(CNc3ccc(N4CCOCC4)cc3)cc12 | 93.6 | -6.0 | 17.9* | -4.2 | -4.2 | 76.4
CCc1nnc(NC(=O)CSc2nccn2-c2cccc(C)c2C)s1 | 90.6 | -12.0 | 18.3* | 31.5 | 10.9 | 82.1
Cc1ccc(NC(=O)C2CCN(S(=O)(=O)c3cccs3)CC2)cc1C | 105.0 | -4.0 | 87.6 | · | · | 100.5
SMILES | Lung fibro prol | Ecoli WT expand | H69AR inhibit | Jurkat viability | tolC growth inh | HUVEC prolif 384
Fc1ccc(CNc2ncnc3c2cnn3-c2ccccc2)cc1 | 88.3 | -8.0 | 36.5* | 10.9 | -20.2 | 86.0
CCc1cccc2c(C(=O)Cn3nnc(-c4ccc(OC)c(OC)c4)n3)c[nH]c12 | 92.6 | -12.0 | 39.3* | · | · | 80.4
COC(=O)c1ccccc1CCC(C)=O | 91.4 | 9.0 | 24.1* | 0.0 | -12.8 | 77.7
C=CCn1c(SCC(=O)NCCC2=CCCCC2)nc2ccc(Cl)cc2c1=O | · | -11.0 | · | · | · | ·
O=C(NCc1ccccn1)c1c(O)c2cccc3c2n(c1=O)CC3 | 104.4 | -20.0 | 88.9 | -5.4 | -7.1 | 89.3
COc1cccc(/C=N/NC(=O)c2cc(C34CC5CC(CC(C5)C3)C4)[nH]n2)c1 | · | -7.0 | · | · | · | ·
Nc1nonc1-c1nc2ccccc2n1Cc1ccc(F)cc1Cl | 55.5 | -16.0 | 39.0* | 4.2 | -12.6 | 57.0
CC(C)(C)Nc1ncnc2c1cnn2-c1ccccc1 | 109.3 | · | 44.8 | 2.9 | 6.8 | 92.2
CCCNc1nc2c(c(=O)n(C)c(=O)n2C)n1CCc1ccccc1 | 96.8 | 1.0 | 90.5 | 23.5 | -2.8 | 100.2
Cn1cc(S(=O)(=O)Cc2ccc(F)cc2)c2ccccc21 | · | · | · | 3.7 | -3.9 | ·
COc1cccc(C2=NO[C@@H]3C(=O)N(Cc4ccccc4)C(=O)[C@H]23)c1OC | 97.5 | 2.0 | 101.1 | 1.6 | -15.1 | 91.3
COC(=O)c1ccc(Oc2cc(C)nc(SC)n2)cc1 | 57.6 | -7.0 | 30.1* | 65.2* | 3.8 | 57.1
CC1CCc2c(sc3nc(SCC(=O)NCc4ccco4)nc(N)c23)C1 (centres undefined) | 85.2 | -15.0 | 35.2* | 13.0 | 9.8 | 65.1
Cc1ccc(Cn2nnnc2CN2CCC(c3nc4ccc(Cl)cc4[nH]3)CC2)cc1 | · | -7.0 | · | · | · | ·
O=C(O)CCc1nc2ccccc2n(CCc2ccccc2)c1=O | 100.8 | -7.0 | 104.9 | 2.8 | -8.0 | 99.3
Nn1c(COc2ccccc2)nnc1SCc1cc(=O)[nH]c2ccccc12 | 86.4 | -2.0 | 74.9 | -3.6 | -14.6 | 91.1
CCOc1cc(S(=O)(=O)N2CCN(Cc3ccccc3)CC2)ccc1Br | 109.2 | 1.0 | 103.5 | -2.9 | 63.8* | 104.0
CC1=C(C(=O)OC(C)C)C(c2ccc(Br)s2)NC(=O)N1 (centres undefined) | 93.0 | 4.0 | 96.2 | · | · | 102.7
Cn1c(SCc2nc3ccccc3[nH]2)nnc1-c1cnccn1 | 98.2 | -3.0 | 94.8 | -7.0 | -8.7 | 94.5
COc1cc2nc(SCc3c(C)noc3C)n(CCC3=CCCCC3)c(=O)c2cc1OC | 86.1 | -3.0 | 26.7* | -0.2 | 1.6 | 71.5
CCOc1cccc(-c2nc3cc(C)ccc3o2)c1 | 100.2 | 0.0 | 99.5 | 8.5 | 100.0* | 102.2
Cc1cc(Cl)c(S(=O)(=O)N2CCCC2)cc1OCC(=O)NC1CCCCC1 | 85.5 | 6.0 | 83.9 | · | · | 83.5
Cc1cnc(NC(=O)c2cc3c(C)nn(-c4ccccc4)c3s2)s1 | 62.3 | -6.0 | 26.1* | · | · | 64.2
O=C(Nc1ccc(Cl)cc1-c1nc2ccccc2s1)c1ccco1 | 90.0 | 5.0 | 30.1* | · | · | 41.5
CN1CCN(C(=O)CSc2nc(-c3cccs3)cc(-c3cccs3)c2C#N)CC1 | 53.0 | -2.0 | 5.4* | 11.3 | 6.8 | 2.0*
O=C(c1ccccc1)c1c[nH]c2cc3c(cc2c1=O)OCCO3 | 96.3 | · | 94.0 | · | -3.7 | 89.3
